Key:
Rattus norvegicus [1] = assay: Dose reducing the seizure severity in rat cornea 1 hr after peroral administration; type: functional; conditions: po
How it was run: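 Same corneal-kindled Sprague-Dawley rat procedure with the drug given po. Vehicles: 0.5% methylcellulose, 0.9% NaCl or corn oil. Single shock at the time of peak effect, scored on the modified Racine scale. ED50 by Litchfield-Wilcoxon, taken as the dose that reduced seizure severity by 50%.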

[2] = Antiepileptic activity in male CF1 mice 30 min after administration measured in subcutaneous pentylenetetrazole (scMet) test at a dose of 300 mg/kg (no. of animals treated /protected); activity value is 0/1; type: functional, Mus musculus
[3] = Antiepileptic activity in male CF1 mice 30 min after administration measured in maximum electroshock seizure(MES) test at a dose of 300 mg/kg (no. of animals treated /protected); activity value is 0/1; type: functional, Mus musculus
[4] = Antiepileptic activity in male CF1 mice 4 hr after administration measured in neurological toxicity (Tox) test at a dose of 300 mg/kg (no. of animals treated /protected); activity value is 0/2; type: functional, Mus musculus
[5] = Antiepileptic activity in male CF1 mice 4 hr after administration measured in maximum electroshock seizure(MES) test at a dose of 300 mg/kg (no. of animals treated /protected); activity value is 1/1; type: functional, Mus musculus
[6] = Dose at which anticonvulsant activity was observed in mice; type: functional, Mus musculus
[7] = Antiepileptic activity in male CF1 mice 30 min after administration measured in neurological toxicity (Tox) test at a dose of 300 mg/kg (no. of animals treated /protected); activity value is 0/4; type: functional, Mus musculus
[8] = Antiepileptic activity in male CF1 mice 4 hr after administration measured in subcutaneous pentylenetetrazole (scMet) test at a dose of 300 mg/kg (no. of animals treated /protected); activity value is 0/1; type: functional, Mus musculus
Rattus norvegicus [9] = assay: Dose reducing the seizure severity in rat cornea 0.5 hr after peroral administration.; type: functional; conditions: po
How it was run: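 Sprague-Dawley rats (85–95 g initial) were kindled with 4 s, 8 mA corneal stimulations (butacaine anesthesia) to 10 consecutive stage 5 seizures. After a vehicle shock and a 2-day shock-free period, test drug was given ip or po and a single shock applied at time of peak effect. Seizures were scored on a modified Racine 0–5 scale. ED50 is the dose reducing severity by 50% (Litchfield–Wilcoxon).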

[10] = Time of peak anticonvulsant effect in CF1 mice; type: functional, Mus musculus
How it was run: (§1)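 Male CF1 mice (ca. 24–34 g), compound in 0.5% methylcellulose suspension given ip or po; time (h) at which MES protection (against tonic hind limb extension) peaked was recorded and used for ED50 determination.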

[11] = Oral dose producing neurotoxic effects in 50% of rats; type: ADME, organism-based; conditions: rat, in vivo
How it was run: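 Phase VI screen in male Sprague-Dawley rats dosed orally. MES protection and rotorod toxicity were scored as animals responding over animals tested at 0.25, 0.5, 1, 2 and 4 h.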

[12] = Time of peak neurotoxic effect in CF1 mice; type: ADME; conditions: mouse, in vivo
How it was run: (§2)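 Male CF1 mice (ca. 24–34 g), compound ip in 0.5% methylcellulose suspension; neurological deficit assessed by rotorod test, time (h) of peak neurotoxic effect recorded for TD50 determination.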

[13] = Dose showing neurotoxicity in 50% of the at the time of peak neurotoxic effect in CF1 MICE after ip administration.; type: toxicity, organism-based; conditions: CF1, mouse, in vivo
How it was run: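 CF1 male mice (ca. 24–34 g), dosed ip in 0.5% methylcellulose suspension. Neurotoxicity measured by the rotorod test at the time of peak neurotoxic effect. TD50 and confidence limits by the Litchfield-Wilcoxon method.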

[14] = Antiepileptic activity in male CF1 mice 30 min after administration measured in neurological toxicity (Tox) test at a dose of 100 mg/kg (no. of animals treated /protected); activity value is 0/8; type: functional, Mus musculus
[15] = Protective index was measured as TD50/MES ED50 in mice on ip administration; type: ADME, organism-based; conditions: mouse, in vivo, read-out: PI
How it was run: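 Male CF1 mice (ca. 24–34 g), compound given ip as 0.5% methylcellulose suspension. MES ED50 = dose protecting 50% from tonic hind limb extension; TD50 = median neurotoxic dose by rotorod; both at time of peak effect, with confidence limits by Litchfield and Wilcoxon. PI = TD50/MES ED50.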

[16] = Antiepileptic activity in male CF1 mice 4 hr after administration measured in neurological toxicity (Tox) test at a dose of 100 mg/kg (no. of animals treated /protected); activity value is 0/4; type: functional, Mus musculus
[17] = Antiepileptic activity in male CF1 mice 4 hr after administration measured in maximum electroshock seizure(MES) test at a dose of 100 mg/kg (no. of animals treated /protected); activity value is 0/3; type: functional, Mus musculus
[18] = Dose protecting 50% of the mice from tonic hind limb extension at the time of […] after ip administration.; type: functional; conditions: Mus musculus, Hindlimb
How it was run: (§3)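 Phase II quantification in CF1 male mice (ca. 24–34 g), dosing ip or po in 0.5% methylcellulose suspension. ED50 is protection from tonic hind limb extension in MES. TD50 is rotorod neurotoxicity. Both were read at time of peak effect and derived by Litchfield–Wilcoxon with 95% confidence limits.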

[19] = Time of peak anticonvulsant effect in CF1 MICE after po administration.; type: functional, Mus musculus; how it was run: as §1
[20] = Antiepileptic activity in male CF1 mice 30 min after administration measured in maximum electroshock seizure(MES) test at a dose of 300 mg/kg (no. of animals treated /protected); activity value is 1/1; type: functional, Mus musculus
[21] = Dose elevating electroshock induced seizure by 20% in CF1 mice after ip administration.; type: functional, Mus musculus
How it was run: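 In CF1 male mice (ca. 24–34 g), compound was given ip in 0.5% methylcellulose. The current giving hind limb extension in 50% of mice was found by the up-and-down method, with 15–25 mice per group and a vehicle control group run with each experimental group. At least three doses were tested. The dose raising threshold current by 20% was taken from a plot of dose against % threshold increase.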

[22] = Antiepileptic activity in male CF1 mice 30 min after administration measured in neurological toxicity (Tox) test at a dose of 300 mg/kg (no. of animals treated /protected); activity value is 1/4; type: functional, Mus musculus
[23] = Time of peak anticonvulsant effect in CF1 MICE after ip administration.; type: functional, Mus musculus; how it was run: as §1
[24] = Dose protecting 50% of the mice from tonic hind limb extension at the time of peak convulsant effect after po administration.; type: functional; conditions: Mus musculus, Hindlimb; how it was run: as §3
[25] = Time of peak neurotoxic effect in CF1 MICE after ip administration.; type: ADME, organism-based; conditions: mouse, in vivo; how it was run: as §2
[26] = Antiepileptic activity in male CF1 mice 4 hr after administration measured in subcutaneous pentylenetetrazole (scMet) test at a dose of 100 mg/kg; activity value is 0/1; type: functional, Mus musculus
[27] = Antiepileptic activity in male CF1 mice 30 min after administration measured in maximum electroshock seizure(MES) test at a dose of 100 mg/kg (no. of animals treated /protected); activity value is 1/3; type: functional, Mus musculus
[28] = Antiepileptic activity in male CF1 mice 30 min after administration measured in subcutaneous pentylenetetrazole (scMet) test at a dose of 100 mg/kg (no. of animals treated /protected) activity value is 0/1; type: functional, Mus musculus
[29] = Antiepileptic activity in male CF1 mice 4 hr after administration measured in maximum electroshock seizure(MES) test at a dose of 300 mg/kg (no. of animals treated /protected); activity value is 0/1; type: functional, Mus musculus
[30] = Dose producing neurotoxic effects in 50% of the CF1 mice after intraperitoneal administration.; type: ADME; conditions: CF1, mouse, in vivo, ip; how it was run: as §3
[31] = Anticonvulsant activity administered intraperitoneally in CF1 mice is the ability to protect the mice from MES(maximal electroshock seizure).; type: functional; conditions: Mus musculus, ip
[32] = Protective index was measured as TD50/ED50; type: ADME; conditions: read-out: PI
[33] = Antiepileptic activity in male CF1 mice 4 hr after administration measured in subcutaneous pentylenetetrazole (scMet) test at a dose of 100 mg/kg (no. of animals treated /protected); activity value is 0/1; type: functional, Mus musculus
[34] = Antiepileptic activity in male CF1 mice 30 min after administration measured in subcutaneous pentylenetetrazole (scMet) test at a dose of 100 mg/kg (no. of animals treated /protected); activity value is 0/1; type: functional, Mus musculus

O=C1CN=C(c2ccccc2Cl)c2cc([N+](=O)[O-])ccc2N1 [CLONAZEPAM]
ED50 (Rattus norvegicus [1]): 0.7 mg/kg

CC1CC(NCCc2ccccc2)=CC(=O)C1C(=O)NCCc1ccccc1 (stereo not drawn)
Activity [2]: 0
Activity [3]: 0
Activity [4]: 0
Activity [5]: 1
Dose [6]: >100 mg/kg
Activity [7]: 0
Activity [8]: 0

O=C1NC(=O)C(c2ccccc2)(c2ccccc2)N1 [PHENYTOIN]
ED50 (Rattus norvegicus [9]): > 100 mg/kg
TPE [10]: 2
TD50 [11]: > 3000 mg/kg
TPE [12]: 2

CC1(C)CC(O)=C/C(=N\Cc2ccccc2)C1
TD50 [13]: 148 mg/kg
Activity [14]: 0
selectivity ratio [15]: 2.8
Activity [16]: 0
Activity [17]: 0
ED50 [18]: 53 mg/kg
TPE [19]: 0.5
Activity [2]: 0
Activity [20]: 1
Dose [21]: 20 mg/kg
Activity [22]: 1
TPE [23]: 0.5
Activity [4]: 0
Activity [5]: 1
ED50 [24]: 211 mg/kg
TPE [25]: 0.25
Activity [26]: 0
Activity [27]: 1
Dose [6]: >100 mg/kg
Activity [28]: 0
Activity [8]: 0

COC(=O)C1C(O)=C/C(=N\Cc2ccccc2)CC1(C)C (stereo not drawn)
Activity [29]: 0
TPE [10]: 0.5
Activity [2]: 0
Activity [20]: 1
Activity [22]: 1
Activity [4]: 0
TD50 [30]: > 500 mg/kg
ED50 [31]: 132 mg/kg
TPE [12]: 1
selectivity ratio [32]: 3.8
Dose [6]: >100 mg/kg
Activity [8]: 0

COC(=O)C1C(O)=C/C(=N\CCc2ccccc2)CC1(C)C (stereo not drawn)
Activity [33]: 0
Activity [14]: 0
Activity [16]: 0
Activity [17]: 0
Activity [29]: 0
Activity [2]: 0
Activity [20]: 1
Activity [22]: 1
Activity [4]: 0
Activity [34]: 0
Activity [27]: 1
Dose [6]: <=100 mg kg-1
Activity [8]: 0

From ChEMBL document CHEMBL1125497, “Synthesis and anticonvulsant activity of enaminones” (J Med Chem, 1992)
